M1 PAM parental: M1 PAM counterscreen hit in parental CHO-K1 cells; ATP EC20, Fluo-8 calcium fluorescence; 0% at ATP EC20, 100% at ATP max; activation, % at 3 µM; AID 602247; actives 0.02% (n = 360,000);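 active means activation above the run cutoff, the mean activation of all test compounds plus 3 SD, cut at about 40% in these data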;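 further: peak over basal fluorescence ratio in a 140 s read after ATP addition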
CHO-K1 Ca antag: nonselective inhibitor or artifact in parental CHO-K1 cells. ATP-induced calcium, Fluo-8 fluorescence. inhibition, % at 3 µM. actives 0.6% (n = 360,000);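 active means inhibition above a per-plate cutoff, the plate's mean sample inhibition plus 3 SD, cut at about 24% in these data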
OX1R antag-1: OX1R (human) antagonism. O43613. OX1R-expressing cells, FRET antagonist read-out. inhibition, % at 6.6 µM. actives 1.8% (n = 330,000); in the data active means inhibition mostly above about 38%, no sharp cut-off; inactive means mostly below about 40%
Target sequence (O43613 whole entry, looked up): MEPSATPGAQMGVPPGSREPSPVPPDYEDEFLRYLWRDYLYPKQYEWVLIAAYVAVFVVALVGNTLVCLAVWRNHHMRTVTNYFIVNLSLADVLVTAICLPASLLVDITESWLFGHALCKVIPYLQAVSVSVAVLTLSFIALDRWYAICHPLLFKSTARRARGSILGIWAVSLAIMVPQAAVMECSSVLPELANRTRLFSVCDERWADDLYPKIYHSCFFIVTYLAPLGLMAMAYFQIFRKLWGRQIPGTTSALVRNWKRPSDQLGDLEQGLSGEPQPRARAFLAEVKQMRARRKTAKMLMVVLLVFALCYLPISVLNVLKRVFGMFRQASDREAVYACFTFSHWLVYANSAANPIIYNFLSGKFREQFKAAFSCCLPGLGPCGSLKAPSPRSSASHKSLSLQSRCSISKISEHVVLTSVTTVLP
CHO-K1 Ca ag: nonselective activator or artifact in parental CHO-K1 cells. Fluo-8 calcium fluorescence; scaled to maximal ATP response, vehicle zero. actives 0.48% (n = 360,000). activation, % at 3 µM. AID 602248; in the data active means activation above about 15%;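 further: untransfected CHO-K1 host cells lacking M1 receptor as counterscreen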
CHO parental Ca: counter-screen for OX1R antagonists: effect in parental CHO cells; parental CHO-K1, ATP-induced calcium, Fluo-8 fluorescence; inhibition, % at 5.6 µM; actives 0.63% (n = 330,000); AID 463079;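 active means inhibition above that plate's mean sample inhibition plus 3 SD, cut at about 26% in these data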
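Material: parental CHO cells / Compound: single nominal dose of 5.6 µM per compound / Signal: Fluo-8 fluorescence / Replicates: singlicate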
OX1R antag-2: antagonists of human orexin 1 receptor | CHO/OX1R cells, Fluo-8 calcium fluorescence, orexin A | inhibition, % at 5 µM | actives 0.43% (n = 330,000);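 active means inhibition above its plate's threshold, mean inhibition of all tested compounds on the plate plus 3 SD, cut at about 37% in these data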
Each line names hits and unclear results; the compound was inactive in the other large screens. Most compounds without a hit are left out; they make up all but 2.9% or so of the library.

O=S(=O)(c1cccs1)N1CCN(CCOc2ccc(Cl)cc2)CC1	none
COCc1cccc(N2C(=O)CC(C3C=C(C)C4C(=O)N(c5cccc(COC)c5)C(=O)C4C3)C2=O)c1 (stereo unspecified)	none
COc1ccc(C2CCCN2C(=O)Nc2cccc(C(C)=O)c2)cc1OC (stereo unspecified)	CHO-K1 Ca antag 26.2
N/C(=N\OC(=O)CCC1CCCC1)c1ccncc1	none
O=C(c1cccc(Cl)c1)N1CCN(Cc2ccncc2)CC1	CHO-K1 Ca antag 25 (no result: OX1R antag-1, CHO parental Ca, OX1R antag-2)
NC1=NC(c2cccc(Cl)c2)N(CCc2ccc(F)cc2)C(N)=N1 (stereo unspecified)	none
Cc1nnc(N/N=C/c2ccccc2F)n1N	none
CC(C)n1nnnc1C1c2ccccc2C(=O)N1CCCn1ccnc1 (stereo unspecified)	none (no result: OX1R antag-1, CHO parental Ca, OX1R antag-2)
CN1CCN(S(=O)(=O)c2cccc(C(=O)N(Cc3nnc(-c4ccccc4Cl)o3)C3CC3)c2)CC1	CHO-K1 Ca ag 17
COc1ccc(Cl)cc1C(=O)CSc1nnnn1C1CCCC1	none
N#Cc1cc([N+](=O)[O-])ccc1N1CCN(c2ccccc2O)CC1	CHO parental Ca 32
CCCSc1nc(N)c(C#N)c(-c2ccc(C)cc2)c1C#N	CHO parental Ca 40.7
COc1ccc(/C=N/NC(=O)c2ccoc2C)cc1COc1c(C)cccc1C	CHO parental Ca 74, OX1R antag-2 51
Cc1nc(NCc2ccco2)c2cn[nH]c2n1	none (no result: OX1R antag-1, CHO parental Ca, OX1R antag-2)
Cc1cc(N2CCN(C(=O)c3cccs3)CC2)c(F)cc1[N+](=O)[O-]	CHO parental Ca 51.7
CCCCCCCCCCCCCCCC[N+](C)(C)CCN(Cc1ccc(OC)cc1)c1ncccn1	CHO parental Ca 64, OX1R antag-2 46
C[n+]1ccc(/C=C/c2ccccc2O)c2ccccc21	OX1R antag-1 71.6
CC12CCC(c3c(C(=O)O)nn(-c4ccccc4)c31)C2(C)C (stereo unspecified)	OX1R antag-1 41
O=C1NC(=O)N2CCSC2(Cc2ccccc2)N1 (stereo unspecified)	none (no result: OX1R antag-1, CHO parental Ca, OX1R antag-2)
O=C1N[C@@H](c2ccccc2)COC(=O)[C@H](Cc2ccc(F)cc2)C/C=C\C[C@H]1CC(=O)N(CCO)Cc1ccccc1	none (no result: OX1R antag-1, CHO parental Ca, OX1R antag-2)
O=C(Cc1cccc(NC(=O)C2CCCN(C(=O)C3CCC3)C2)c1)Nc1ccc(C(=O)N2CCCCC2)cc1 (stereo unspecified)	none (no result: OX1R antag-1, CHO parental Ca, OX1R antag-2)
O=C(COC(=O)c1ccc(S(=O)(=O)N2CCCC2)cc1)Nc1cccc(Cl)c1	none
COc1ccc(OC)c2c1cc(C(=O)N[C@H](C(=O)N1CCC[C@H]1C(=O)O)C(C)C)n2C	none
Fc1ccc(CNC(=S)Nc2cccc(Cl)c2)cc1	CHO parental Ca 41
CC(=O)N1CCN(c2cc(N3CCc4ccccc4C3)c(F)cc2[N+](=O)[O-])CC1	none
N#C/C(=C(/O)COC(=O)c1ccccc1O)c1nc2ccccc2s1	OX1R antag-1 53
CCc1nc2ccc(F)cc2c(C(=O)NC2CCCCC2C)c1C (stereo unspecified)	none
CCCCn1c(=O)nc2n(-c3ccccc3C)c3ccccc3cc-2c1=O	none
CCCCN(C1CCS(=O)(=O)C1)S(=O)(=O)c1cccs1 (stereo unspecified)	none
CC[C@]12c3[nH]c4cc(-c5ccco5)ccc4c3CCN1C(=O)[C@@H](CC(=O)NCCc1ccccn1)C[C@@H]2C(=O)N1CCN(C(=O)c2ccco2)CC1	none
COc1ccc(Br)cc1/C=N/NC(=O)c1ccc(OC)c(OC)c1	OX1R antag-1 43
CCNc1nc(NC(C)C)nc(NS(=O)(=O)c2ccc(N)cc2)n1	CHO-K1 Ca antag 27
S=c1nc2ccccc2c2nc(-c3ccccc3Cl)[nH]n12	OX1R antag-1 57
Cc1cc(C)n(-c2nc(-c3ccccc3)cs2)n1	none
COc1ccc(OCC(=O)Nc2sc3c(c2C(=O)NCC2CCCO2)CCC3)cc1 (stereo unspecified)	none
Cc1ccc2c(C)c(C(=O)Nc3ccc(S(N)(=O)=O)cc3)oc2c1C	none
CC1CCCN(c2cc(N(C)CCO)c([N+](=O)[O-])c3nonc23)C1 (stereo unspecified)	OX1R antag-1 48.3
Cc1ccc(/C=N/NC(=O)c2ccccc2OCc2ccc(F)cc2)o1	M1 PAM parental 42.8
CCOC(=O)CN1C(=N)N(c2nc(NC(C)C)nc(NC(C)C)n2)CC1=O	CHO-K1 Ca antag 31
Cc1ccccc1NC(=O)c1ccc(F)c(S(=O)(=O)N2CCCCC2)c1	CHO-K1 Ca ag 19
CCOc1cc(C(=O)NCC(=O)N2CCC3(CC2)NCCc2[nH]cnc23)cc(OCC)c1OCC	none
O=[N+]([O-])c1cc(Br)c(O)c(/C=N/Nc2nnnn2-c2cccc3ccccc23)c1	OX1R antag-1 44.9
CCOc1ccc(-c2nn3c(-c4ccccc4)nnc3s2)cc1	OX1R antag-1 64
Cc1nc(-c2cccc(NC(=O)c3ccc(-n4nccc4C)cc3)c2)cs1	none
CCOC(=O)N1CCN(C(=O)c2c[nH]c3ccc(S(=O)(=O)N(C)c4ccccc4C)cc3c2=O)CC1	CHO-K1 Ca antag 58
O=C1c2ccc3c4c(ccc(c24)C(=O)N1NC(=O)C(F)(F)F)CC3	none
O=C(N/N=C\c1ccc([N+](=O)[O-])o1)c1cncc(Br)c1	none
CC(C)C(c1nnnn1C(C)(C)C)N1CCOCC1 (stereo unspecified)	none
CCN(C(=O)COC(=O)c1cccnc1SC)C1CCS(=O)(=O)C1 (stereo unspecified)	none
COc1cc(/C=C2/S/C(=N/S(=O)(=O)Cc3ccccc3)NC2=O)c([N+](=O)[O-])cc1OC	OX1R antag-1 41
COC(=O)/C=C/c1ccccc1CN1[C@@H](CC(=O)OC)c2ccccc2S1(=O)=O	none
Cc1nnc(OCc2nc3ccccc3n2C)c2ccccc12	CHO-K1 Ca antag 25.1
O=C(CN(Cc1ccccc1)C(=O)CNS(=O)(=O)c1ccc(Cl)cc1)NCC1CCCO1 (stereo unspecified)	none
O=C(NC(=S)NNC(=O)c1cccs1)c1ccco1	none
Cn1c(N2CCN(C(c3ccccc3)c3ccccc3)CC2)nc2ccccc21	CHO-K1 Ca antag 25
COc1ccc2[nH]c(C(=O)N/N=C/c3ccccc3OC)cc2c1	OX1R antag-1 56
Nc1ccccc1SC1CC(=O)N(c2ccc(Cl)c(Cl)c2)C1=O (stereo unspecified)	CHO parental Ca 34
O=C(CSc1cc(Cl)ccc1Cl)NCC(=O)Nc1ccc(F)c(F)c1F	CHO-K1 Ca ag 15
Cc1ccc(/C=N/NC(=O)c2nnn(-c3nonc3N)c2C(C)C)o1	CHO-K1 Ca antag 27.7
CCOC(=O)C1=CN(Cc2cccc(-c3ccc4c(c3)OCO4)c2)S(=O)(=O)N(C)C1C (stereo unspecified)	none
CSc1oc(-c2ccccc2)nc1S(=O)(=O)c1ccc(C)cc1	CHO parental Ca 29
Cc1cc2ccccc2n1CCNCc1c(C(=O)N2CCOCC2)nc2ccccn12	CHO-K1 Ca antag 24
